Measured values from ChEMBL document CHEMBL4130503, “Discovery of novel diarylpyrazolylquinoline derivatives as potent anti-dengue virus agents” (Eur J Med Chem, 2017).
The source made the active and inactive calls. The calls are words filed in the database; no cut-off is given here.

Columns and labels:
dengue virus type 2 [1] = assay: Antiviral activity against Fluc-tagged DENV2 strain 16681 infected in human HuH7 cells assessed as inhibition of viral replication at 1 uM after 3 days by luciferase reporter gene assay relative to control; assay type: functional; settings: Thailand/16681/84, Huh-7, 72 h
How it was run: (§1)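 Huh-7-DV-Fluc cells seeded at 2 × 10^4 per well, exposed to 1 or 10 µM for 3 days against a 0.1% DMSO control. Firefly luciferase activity (Bright-Glo) read as DENV-2 replication; percent inhibition relative to control.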

[2] = Selectivity index, ratio of CC50 for human HuH7 cells to IC50 for Fluc-tagged DENV2 strain 16681 infected in human HuH7 cells; assay type: toxicity, cell-based; settings: read-out: Ratio CC50/IC50
How it was run: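 SI is calculated as CC50/IC50. CC50 is 50% growth inhibition of uninfected Huh-7 cells by XTT after 3 days. IC50 is 50% inhibition of DENV-2 replication in Huh-7-DV-Fluc replicon cells (2 × 10^4 cells/well), measured by firefly luciferase after 3 days of treatment with a 0.1% DMSO control.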

dengue virus type 2 [3] = assay: Antiviral activity against Fluc-tagged DENV2 strain 16681 infected in human HuH7 cells assessed as inhibition of viral replication at 10 uM after 3 days by luciferase reporter gene assay relative to control; assay type: functional; settings: Thailand/16681/84, Huh-7, 72 h; how it was run: as §1
[4] = Cytotoxicity against human HuH7 cells assessed as cell viability at 200 uM after 3 days by XTT method relative to control; assay type: cell-based, Huh-7; settings: read-out: Activity
How it was run: (§2)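 Uninfected Huh-7 cells were seeded at 5 × 10^3 cells/well in maintenance medium. They were exposed to compound at 20 or 200 µM, diluted into medium from 10 mM DMSO stocks, with 0.1% DMSO as control. Incubation was 3 days at 37 °C in humidified 5% CO2. Viability was read by XTT, run in parallel with the antiviral assays.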

[5] = Cytotoxicity against human HuH7 cells assessed as cell viability at 20 uM after 3 days by XTT method relative to control; assay type: cell-based, Huh-7; settings: read-out: Activity; how it was run: as §2
dengue virus type 2 [6] = assay: Potency index, ratio of ribavirin IC50 to compound IC50 for antiviral activity against Fluc-tagged DENV2 strain 16681 infected in human HuH7 cells; assay type: functional, Thailand/16681/84
dengue virus type 2 [7] = assay: Antiviral activity against Fluc-tagged DENV2 strain 16681 infected in human HuH7 cells after 3 days by luciferase reporter gene assay; assay type: functional, organism-based; settings: Thailand/16681/84, Huh-7, 72 h
[8] = Cytotoxicity against human HuH7 cells assessed as growth inhibition after 3 days by XTT method; assay type: cell-based, Huh-7
How it was run: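 Uninfected Huh-7 cells were seeded at 5 × 10^3 cells/well and treated for 3 days at 37 °C in humidified 5% CO2. Viability was read by XTT against a 0.1% DMSO control. CC50 was taken as the concentration giving 50% growth inhibition.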

dengue virus type 4 = assay: Antiviral activity against Fluc-tagged DENV4 infected in human HuH7 cells after 3 days by luciferase reporter gene assay; assay type: functional, organism-based; settings: Huh-7, 72 h
dengue virus type 2 [9] = assay: Antiviral activity against DENV2 strain 16681 infected in ICR suckling mouse assessed as protection against anorexia at 1 to 5 mg/kg, ip treated on day 1,3 and 5 post infection measured daily for 6 days; assay type: functional, organism-based; settings: Thailand/16681/84
How it was run: (§3)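 Six-day-old ICR suckling mice, n = 5/group, given 2.5 × 10^5 pfu DENV-2 intracerebrally, then 1, 5, 10 or 20 mg/kg intraperitoneally at 1, 3 and 5 dpi. Controls were DENV plus ip saline, and 60 °C heat-inactivated DENV (mock). Survival, clinical score (paralysis, anorexia, asthenia) and body weight were recorded daily for 6 days.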

dengue virus type 1 = assay: Antiviral activity against Fluc-tagged DENV1 infected in human HuH7 cells after 3 days by luciferase reporter gene assay; assay type: functional, organism-based; settings: Huh-7, 72 h
dengue virus type 3 = assay: Antiviral activity against Fluc-tagged DENV3 infected in human HuH7 cells after 3 days by luciferase reporter gene assay; assay type: functional, organism-based; settings: Huh-7, 72 h
dengue virus type 2 [10] = assay: Antiviral activity against DENV2 strain 16681 infected in ICR suckling mouse assessed as protection against mouse death at 1 to 5 mg/kg, ip treated on day 1,3 and 5 post infection measured daily for 6 days; assay type: functional, organism-based; settings: Thailand/16681/84; how it was run: as §3
dengue virus type 2 [11] = assay: Antiviral activity against DENV2 strain 16681 infected in ICR suckling mouse assessed as protection against asthenia at 1 to 5 mg/kg, ip treated on day 1,3 and 5 post infection measured daily for 6 days; assay type: functional, organism-based; settings: Thailand/16681/84; how it was run: as §3
dengue virus type 2 [12] = assay: Antiviral activity against Fluc-tagged DENV2 strain 16681 infected in human HuH7 cells assessed as reduction in viral replication by measuring NS2B protein expression at 0.5 to 5 uM after 3 days by immunoblot analysis; assay type: functional, organism-based; settings: Thailand/16681/84
How it was run: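 DENV-2 (16681) replicating Huh-7 cells treated with 0.5, 1, 2.5 and 5 µM for 3 days; 0.1% DMSO mock. Whole-cell lysates immunoblotted overnight with rabbit polyclonal anti-NS2B (1:3000); GAPDH (1:10000) as loading control.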

dengue virus type 2 [13] = assay: Antiviral activity against Fluc-tagged DENV2 strain 16681 infected in human HuH7 cells assessed as reduction in viral replication by measuring NS5 gene expression at 0.5 to 5 uM after 3 days by RT-qPCR assay; assay type: functional, organism-based; settings: Thailand/16681/84
How it was run: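 DENV-2 (16681) replicating Huh-7 cells exposed to 0.5, 1, 2.5 and 5 µM for 3 days; 0.1% DMSO mock. Total RNA analysed by RT-qPCR with NS5-targeted primers, normalised to cellular GAPDH mRNA; means ± SD of triplicate experiments.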

dengue virus type 2 [14] = assay: Antiviral activity against DENV2 strain 16681 infected in ICR suckling mouse assessed as protection against paralysis at 1 to 5 mg/kg, ip treated on day 1,3 and 5 post infection measured daily for 6 days; assay type: functional, organism-based; settings: Thailand/16681/84; how it was run: as §3

Structure (SMILES)	inhibition at 1 µM (dengue virus type 2 [1]) [%]	inhibition at 10 µM (dengue virus type 2 [3]) [%]	viability at 72 h, 200 µM [4] [%]	viability at 72 h, 20 µM [5] [%]	other results
NC(=O)c1ncn([C@@H]2O[C@H](CO)[C@@H](O)[C@H]2O)n1 [RIBAVIRIN]	10.1	32.5	26.8	–	selectivity ratio [2]: 4.47
NS(=O)(=O)c1ccc(-n2nc(-c3ccc(F)cc3)cc2-c2ccc3cc(F)ccc3n2)cc1	5.71	12.8	43	91.1	–
Fc1ccc2nc(-c3cc(-c4ccccc4)nn3-c3ccccc3)ccc2c1	3.02	5.13	98.3	126	–
COc1ccc(-c2cc(-c3ccc4cc(F)ccc4n3)n(-c3ccc(F)cc3)n2)cc1	41.4	55.3	95.4	98.8	selectivity ratio [2]: > 147; Ratio IC50 (dengue virus type 2 [6]): 10; IC50 (dengue virus type 2 [7]): 1360 nM; CC50 at 72 h [8]: > 200000 nM
COc1ccc(-c2cc(-c3ccc4cc(F)ccc4n3)n(-c3ccc(OC)cc3)n2)cc1	46.9	65.7	98.4	95.8	selectivity ratio [2]: > 183; Ratio IC50 (dengue virus type 2 [6]): 10; IC50 (dengue virus type 2 [7]): 1090 nM; CC50 at 72 h [8]: > 200000 nM
COc1ccc(-n2nc(-c3ccc(F)cc3)cc2-c2ccc3cc(F)ccc3n2)cc1	6.12	15.8	52.5	89.1	–
COc1ccc(-c2cc(-c3ccc4cc(F)ccc4n3)nn2-c2ccccc2)cc1	4.14	7.15	93.7	95.6	–
Fc1ccc(-c2cc(-c3ccc4cc(F)ccc4n3)nn2-c2ccccc2)cc1	3.58	6.14	89.7	88.3	–
NS(=O)(=O)c1ccc(-n2nc(-c3ccccc3)cc2-c2ccc3cc(F)ccc3n2)cc1	4.52	11.8	83.6	89.2	–
Fc1ccc2nc(-c3cc(-c4ccccc4)n(-c4ccccc4)n3)ccc2c1	5.21	15.3	115	124	–
COc1ccc(-n2nc(-c3ccccc3)cc2-c2ccc3cc(F)ccc3n2)cc1	7.81	20.7	97.3	116	–
Fc1ccc(-c2cc(-c3ccc4cc(F)ccc4n3)n(-c3ccccc3)n2)cc1	11.2	25.4	87.5	88.1	–
Fc1ccc(-n2nc(-c3ccccc3)cc2-c2ccc3cc(F)ccc3n2)cc1	4.36	8.31	91.6	97.8	–
COc1ccc(-c2cc(-c3ccc4cc(F)ccc4n3)n(-c3ccccc3)n2)cc1	5.31	8.09	98.9	104	–
Fc1ccc(-c2cc(-c3ccc4cc(F)ccc4n3)n(-c3ccc(F)cc3)n2)cc1	8.91	22.4	86.5	95.3	–
COc1ccc(-c2cc(-c3ccc4cc(F)ccc4n3)n(-c3ccc(S(N)(=O)=O)cc3)n2)cc1	59	85.3	89.5	83.7	IC50 (dengue virus type 4): 1560 nM; Activity (dengue virus type 2 [9]): Active; selectivity ratio [2]: > 247; IC50 (dengue virus type 1): 1210 nM; IC50 (dengue virus type 3): 730 nM; Activity (dengue virus type 2 [10]): Active; Activity (dengue virus type 2 [11]): Active; Activity (dengue virus type 2 [12]): Active; Ratio IC50 (dengue virus type 2 [6]): 10; Activity (dengue virus type 2 [13]): Active; IC50 (dengue virus type 2 [7]): 810 nM; Activity (dengue virus type 2 [14]): Active; CC50 at 72 h [8]: > 200000 nM
